Results from PubChem BioAssay.
Records with an inconclusive call do not appear.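 How the source made its calls, unless noted: active means growth inhibition above 25% in both replicates, a cutoff set 3 SD above the mean; inconclusive means above 25% in only one replicate; inactive means the rest.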

How the values were obtained:
[1] = S. cerevisiae growth inhibition in permissive medium (OD615), pilot counter-assay for S. cerevisiae lifespan shortening project, permissive growth control (AID 705); details: OD615, 24 h, at 10 µM, stronger effect = higher value
Procedure, shortened: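 System – S. cerevisiae with engineered DeaD lifespan system · Buffer or medium – SC raffinose/galactose permissive medium · Schedule – cells pre-grown 4 h, then 24 h compound exposure, 30 °C humidified · Technique – culture turbidity as optical density at 615 nm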

[2] = S. cerevisiae growth inhibition in restrictive medium, OD615, pilot screen, restrictive growth control, yeast lifespan reduction project (AID 706;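 active means growth inhibition above a set limit, 3 SD over mean compound inhibition, in both replicates, cut at about 43% in these data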;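 further: modified DeaD lifespan yeast strain shifted to restrictive glucose medium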); details: OD615, 48 h, at 10 µM, stronger effect = higher value
Procedure, shortened: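 Material: engineered S. cerevisiae DeaD strain / Medium: glucose-based CSMM-D restrictive medium / Compound: single dose of 10 µM compound final, 0.25% DMSO / Timing: 4 h pre-incubation, 48 h exposure at 30 °C / Technique: OD615 absorbance reading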

[3] = doxorubicin toxicity protection in MRP-1 cells – H69AR cells, CellTiter-Glo, duplicate, MRP-1 activator project, pilot screen (AID 807;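 active means viability increase at or above a cutoff of the median across tested compounds plus 3 SD, cut at about 8.5% in these data, passing the limit was not always enough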;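 further: compound pretreatment 18-22 h then 72 h combined with doxorubicin; 0% = doxorubicin alone and 100% = vehicle without doxorubicin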); details: H69AR viability with doxorubicin, CellTiter-Glo luminescence; at 10 µM; stronger effect = higher value
[4] = viability of HCT116 without oncogenic beta-catenin – human colon tumor cells, pilot screen (AID 823;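 active means cell viability at or below a set limit in both duplicate runs, the limit being the all-compound median minus 4 SD, cut at about 23% in these data, passing the limit was not always enough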;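 further: 0% = wells killed by 20 µM Hyamine and 100% = untreated DMSO cell wells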); details: HCT116 beta-catenin knockout viability, CellTiter-Glo, 60 h; at 10 µM; stronger effect = lower value
[5] = viability of PTEN-null HCT116 cells – cell-based, HCT116 clonal line, CellTiter-Glo, pilot screen (AID 824;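 active means viability at or below 27.92% in each of two runs, the all-compound median minus 4 SD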;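 further: 0% = 20 µM Hyamine control and 100% = vehicle cell control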); details: HCT116 PTEN-deleted viability, 60 h, at 10 µM, stronger effect = lower value
[6] = RAM pathway blockade in budding yeast – dse1pr::URA3 reporter, 5-FOA selection, pilot screen (AID 869;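 active means inhibition over a set limit, the all-compound mean plus 3 SD, in both replicate runs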;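 further: 0% = DMSO wells with no growth and 100% = 10 µM 1-NA-PP1 with full growth; RAM network block rescues cells from 5-FOA so hits raise OD615 growth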); details: S. cerevisiae dse1pr::URA3 5-FOA growth, OD615, 2 d; at 10 µM; stronger effect = higher value; strain carries analog-sensitive mutant Cbk1 kinase
[7] = RAM signaling pathway blockade in yeast – S. cerevisiae, Pdr1DBD-CYC8 efflux-inhibited sensitized strain, primary screen (AID 1298;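 active means RAM network inhibition above 8.4% in each of two replicates, 3 SD over the compound average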;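 further: 0% = DMSO untreated cells without growth and 100% = 10 µM 1-NA-PP1 full growth; higher means more yeast growth rescued from 5-FOA killing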); details: S. cerevisiae cbk1-as DSE1-URA3 strain, 5-FOA growth OD615, 2 d; at 50 µM; stronger effect = higher value

O=C(NCCCN1CCC(Cc2ccccc2)CC1)C1CC(=O)N(C2CCCC2)C1 (centres undefined)
inactive: growth inhibition [1] 1.72% | growth inhibition [2] -13.9% | viability increase [3] -2.03% | viability [4] 88.5% | viability [5] 83.7% | inhibition [6] -0.05% | RAM network inhibition [7] 2.13%

Cn1c(CNC(=O)C(C)(C)C)nc2ccccc21
inactive: growth inhibition [1] -11.4% | growth inhibition [2] -0.87% | viability increase [3] -3.97% | viability [4] 101% | viability [5] 93.1% | inhibition [6] 1.8% | RAM network inhibition [7] 2.73%

COc1ccc(NC(=O)C2CCN(S(=O)(=O)c3cccc4cccnc34)CC2)cc1
inactive: growth inhibition [1] -4.51% | growth inhibition [2] 3.15% | viability increase [3] 1.75% | viability [4] 102% | viability [5] 101% | inhibition [6] 2.21% | RAM network inhibition [7] 0.67%

Cn1c(=O)oc2cc(S(=O)(=O)N3CCC(C(=O)N4CCN(c5ccccc5)CC4)CC3)ccc21
inactive: growth inhibition [1] 0.31% | growth inhibition [2] 3.94% | viability increase [3] -2.78% | viability [4] 94.6% | viability [5] 93.1% | inhibition [6] -0.21% | RAM network inhibition [7] 7.13%

COc1ccc(N(CC(=O)Nc2nccs2)S(=O)(=O)c2c(C)nn(C)c2C)cc1
inactive: growth inhibition [1] -18.2% | growth inhibition [2] -6.82% | viability increase [3] -3.77% | viability [4] 93% | viability [5] 87.5% | inhibition [6] 3% | RAM network inhibition [7] 3.8%

Cn1c(=O)oc2cc(S(=O)(=O)NC(Cc3ccccc3)C(=O)N3CCCCC3)ccc21 (centres undefined)
inactive: growth inhibition [1] -6.13% | growth inhibition [2] -11.9% | viability increase [3] -2.55% | viability [4] 109% | viability [5] 98.6% | inhibition [6] 2.8% | RAM network inhibition [7] 2.02%

CCCCNC(=O)CS(=O)Cc1nc(-c2ccc(C)cc2)oc1C (centres undefined)
inactive: growth inhibition [1] -7.66% | growth inhibition [2] 0.83% | viability increase [3] -2.08% | viability [4] 87.4% | viability [5] 88.5% | inhibition [6] -0.365% | RAM network inhibition [7] 2.19%

Nc1c(NCc2ccccc2F)c(=O)[nH]c(=O)n1Cc1ccccc1
inactive: growth inhibition [1] 0.38% | growth inhibition [2] -8.14% | viability increase [3] -1.53% | viability [4] 106% | viability [5] 100% | inhibition [6] 0.67% | RAM network inhibition [7] 1%

CCCS(=O)(=O)n1nc(-c2ccc(OC)cc2OC)cc1N
inactive: growth inhibition [1] -6.52% | growth inhibition [2] -22.5% | viability increase [3] -2.51% | viability [4] 101% | viability [5] 102% | inhibition [6] -0.255% | RAM network inhibition [7] 4.63%

O=C(C(Cc1ccccc1)n1cccc1)N1CCN(C2CCCCC2)CC1 (centres undefined)
inactive: growth inhibition [1] -10.9% | growth inhibition [2] -3.01% | viability increase [3] -3.47% | viability [4] 81.8% | viability [5] 88.7% | inhibition [6] 1.42% | RAM network inhibition [7] 8.24%

CCN1CCN(C(c2cccs2)C(C)NC(=O)C(C)C)CC1 (centres undefined)
inactive: growth inhibition [1] -3.71% | growth inhibition [2] 2.65% | viability increase [3] -2.01% | viability [4] 98% | viability [5] 92.2% | inhibition [6] -0.3% | RAM network inhibition [7] 3.86%

CCOCCn1c(CN2CCC(C)CC2)nc2c1c(=O)n(C)c(=O)n2C
inactive: growth inhibition [1] 7.15% | growth inhibition [2] -2.44% | viability increase [3] -1.22% | viability [4] 91.8% | viability [5] 91.5% | inhibition [6] 0.02% | RAM network inhibition [7] -0.56%

CC1CCCCN1C(=O)CSCC(=O)Nc1nc(-c2cccs2)cs1 (centres undefined)
inactive: growth inhibition [1] 2.07% | growth inhibition [2] -3.92% | viability increase [3] -4.62% | viability [4] 99.2% | viability [5] 94.6% | inhibition [6] 0.505% | RAM network inhibition [7] 1.69%

Cn1c(NCCO)nc2c(c1=O)C1(CCCCC1)Cc1ccccc1-2
inactive: growth inhibition [1] -13.2% | growth inhibition [2] -9.4% | viability increase [3] -2.31% | viability [4] 84% | viability [5] 76% | inhibition [6] 2.31% | RAM network inhibition [7] 5%

CCc1cc(=O)oc2cc(OCC(=O)N(CC)CC)c(Cl)cc12
inactive: growth inhibition [1] 6.47% | growth inhibition [2] -5.33% | viability increase [3] 1.34% | viability [4] 109% | viability [5] 104% | inhibition [6] -0.545% | RAM network inhibition [7] 3.66%

OC(CNCc1ccco1)COc1ccccc1 (centres undefined)
inactive: growth inhibition [1] -12.7% | growth inhibition [2] -10.2% | viability increase [3] 0.59% | viability [4] 100% | viability [5] 103% | inhibition [6] 1.44% | RAM network inhibition [7] 2.54%

COc1ccc2c(c1)NC1(O)c3ccccc3C(=O)C21O (centres undefined)
inactive: growth inhibition [1] -5.39% | growth inhibition [2] 4.5% | viability increase [3] -1.41% | viability [4] 99.3% | viability [5] 98.3% | inhibition [6] 1.53% | RAM network inhibition [7] 3.44%
